{
  "source": "ChEMBL document CHEMBL3244330",
  "about": "“Structure--activity relationships of n-substituted dopamine and 2-amino-6,7-dihydroxy-1,2,3,4-tetrahydronaphthalene analogues: behavioral effects in lesioned and reserpinized mice” (J Med Chem, 1979)",
  "key": {"Mus musculus [1]": {"system": "Mus musculus", "experiment": "Postural effect on caudectomized Swiss albino mouse assessed as latency to onset time of asymmetric postural effect at 27.3 mg/kg, ip", "type": "functional", "conditions": "route intraperitoneal", "how_it_was_run": "(§1)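 Male Swiss albino Hale-Stoner mice with a right caudectomy made by suction. A lesion was accepted if the mouse responded to apomorphine 4 weeks after surgery. Compounds were dissolved in 0.9% saline and injected ip at random into groups of six, with a maximum dose of 0.348 mmol/kg. 18 mice were used per compound, and mice were retested after 5–6 day intervals. Onset and duration of the asymmetric posture are reported as mean ± SE from six animals.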"}, "Mus musculus [2]": {"system": "Mus musculus", "experiment": "Postural effect on caudectomized Swiss albino mouse assessed as latency to onset time of asymmetric postural effect at 41 mg/kg, ip", "type": "functional", "conditions": "route intraperitoneal", "how_it_was_run": "as §1"}, "Mus musculus [3]": {"system": "Mus musculus", "experiment": "Toxicity in caudectomized Swiss albino mouse at 54.6 mg/kg, ip", "type": "organism-based", "set-up": "dose 54.6 mg/kg, route intraperitoneal", "conditions": "in vivo"}, "Mus musculus [4]": {"system": "Mus musculus", "experiment": "Postural effect on caudectomized Swiss albino mouse assessed as time duration of asymmetric posture at 27.3 mg/kg, ip", "type": "functional", "conditions": "route intraperitoneal", "how_it_was_run": "as §1"}, "Mus musculus [5]": {"system": "Mus musculus", "experiment": "Postural effect on caudectomized Swiss albino mouse assessed as time duration of asymmetric posture at 41 mg/kg, ip", "type": "functional", "conditions": "route intraperitoneal", "how_it_was_run": "as §1"}, "Mus musculus [6]": {"system": "Mus musculus", "experiment": "Reversal of reserpine-induced catalepsy in ip dosed Swiss albino (CD1) mouse", "type": "functional", "how_it_was_run": "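Male Swiss albino CD1 mice, 5 weeks old, got reserpine 5 mg/kg ip, then α-MTM 250 mg/kg ip 17 h later, then the test drug ip 4 h after that. Catalepsy was scored by the rubber-stopper test (time to step off the stopper). At least four doses were used, with ≥8 mice per dose. ED50 was taken from a log-probit plot of percent responders against dose.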"}, "Mus musculus [7]": {"system": "Mus musculus", "experiment": "Ratio of apomorphine ED50 to compound ED50 for reversal of reserpine-induced catalepsy in ip dosed Swiss albino (CD1) mouse", "type": "functional"}, "Mus musculus [8]": {"system": "Mus musculus", "experiment": "Postural effect on caudectomized Swiss albino mouse assessed as latency to onset time of asymmetric postural effect at 29.8 mg/kg, ip", "type": "functional", "conditions": "route intraperitoneal", "how_it_was_run": "as §1"}, "Mus musculus [9]": {"system": "Mus musculus", "experiment": "Toxicity in caudectomized Swiss albino mouse at 44.6 mg/kg, ip", "type": "organism-based", "set-up": "dose 44.6 mg/kg, route intraperitoneal", "conditions": "in vivo"}, "Mus musculus [10]": {"system": "Mus musculus", "experiment": "Postural effect on caudectomized Swiss albino mouse assessed as time duration of asymmetric posture at 29.8 mg/kg, ip", "type": "functional", "conditions": "route intraperitoneal", "how_it_was_run": "as §1"}, "Mus musculus [11]": {"system": "Mus musculus", "experiment": "Postural effect on caudectomized Swiss albino mouse assessed as time duration of asymmetric posture at 23.8 mg/kg, ip", "type": "functional", "conditions": "route intraperitoneal", "how_it_was_run": "as §1"}, "Mus musculus [12]": {"system": "Mus musculus", "experiment": "Postural effect on caudectomized Swiss albino mouse assessed as time duration of asymmetric posture at 47.6 mg/kg, ip", "type": "functional", "conditions": "route intraperitoneal", "how_it_was_run": "as §1"}, "Mus musculus [13]": {"system": "Mus musculus", "experiment": "Postural effect on caudectomized Swiss albino mouse assessed as time duration of asymmetric posture at 71.5 mg/kg, ip", "type": "functional", "conditions": "route intraperitoneal", "how_it_was_run": "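Male Swiss albino Hale-Stoner mice given a right caudectomy by suction. The lesion counted as successful if the mice reacted to apomorphine 4 weeks later. Drug was given ip in 0.9% saline, up to 0.348 mmol/kg, to randomised groups of six, with 5-6 days before reuse. Onset and duration of asymmetric posture are reported as mean ± SE from six animals.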"}, "Mus musculus [14]": {"system": "Mus musculus", "experiment": "Postural effect on caudectomized Swiss albino mouse assessed as latency to onset time of asymmetric postural effect at 23.8 mg/kg, ip", "type": "functional", "conditions": "route intraperitoneal", "how_it_was_run": "as §1"}, "Mus musculus [15]": {"system": "Mus musculus", "experiment": "Postural effect on caudectomized Swiss albino mouse assessed as latency to onset time of asymmetric postural effect at 47.6 mg/kg, ip", "type": "functional", "conditions": "route intraperitoneal", "how_it_was_run": "as §1"}, "Mus musculus [16]": {"system": "Mus musculus", "experiment": "Postural effect on caudectomized Swiss albino mouse assessed as latency to onset time of asymmetric postural effect at 71.5 mg/kg, ip", "type": "functional", "conditions": "route intraperitoneal", "how_it_was_run": "as §1"}, "Mus musculus [17]": {"system": "Mus musculus", "experiment": "Postural effect on caudectomized Swiss albino mouse assessed as latency to onset time of asymmetric postural effect at 29.2 mg/kg, ip", "type": "functional", "conditions": "route intraperitoneal", "how_it_was_run": "(§2)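 Male Swiss albino Hale-Stoner mice with right caudectomy by suction, used if responsive to apomorphine 4 weeks post-lesion. Compound in 0.9% saline given ip, maximum 0.348 mmol/kg. 18 mice per compound in random groups of six, retested after 5–6 day intervals. Onset latency and duration of asymmetric posture recorded; mean ± SE from six animals.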"}, "Mus musculus [18]": {"system": "Mus musculus", "experiment": "Postural effect on caudectomized Swiss albino mouse assessed as latency to onset time of asymmetric postural effect at 58.4 mg/kg, ip", "type": "functional", "conditions": "route intraperitoneal", "how_it_was_run": "as §2"}, "Mus musculus [19]": {"system": "Mus musculus", "experiment": "Postural effect on caudectomized Swiss albino mouse assessed as time duration of asymmetric posture at 29.2 mg/kg, ip", "type": "functional", "conditions": "route intraperitoneal", "how_it_was_run": "as §2"}, "Mus musculus [20]": {"system": "Mus musculus", "experiment": "Postural effect on caudectomized Swiss albino mouse assessed as time duration of asymmetric posture at 58.4 mg/kg, ip", "type": "functional", "conditions": "route intraperitoneal", "how_it_was_run": "as §2"}},
  "data": [
    {"smiles": "Br.CCCCN(CCC)C1CCc2cc(O)c(O)cc2C1", "note": "(stereo not drawn)", "values": [
      {"measurement": "Time", "setting": "Mus musculus [1]", "result": 2.8, "unit": "min"},
      {"measurement": "Time", "setting": "Mus musculus [2]", "result": 2, "unit": "min"},
      {"measurement": "Activity", "setting": "Mus musculus [3]", "result": "Toxic"},
      {"measurement": "Time", "setting": "Mus musculus [4]", "result": 17, "unit": "min"},
      {"measurement": "Time", "setting": "Mus musculus [5]", "result": 31.5, "unit": "min"},
      {"measurement": "ED50", "setting": "Mus musculus [6]", "result": 1.3, "unit": "mg/kg"},
      {"measurement": "Ratio ED50", "setting": "Mus musculus [7]", "result": 10}
    ]},
    {"smiles": "CCCN(CCc1ccc(O)c(O)c1)CCC1CCCCC1.Cl", "values": [
      {"measurement": "Time", "setting": "Mus musculus [8]", "result": 4.2, "unit": "min"},
      {"measurement": "Activity", "setting": "Mus musculus [9]", "result": "Toxic"},
      {"measurement": "Time", "setting": "Mus musculus [10]", "result": 14.1, "unit": "min"},
      {"measurement": "ED50", "setting": "Mus musculus [6]", "result": 18, "unit": "mg/kg"}
    ]},
    {"smiles": "CCCCN(CC)CCc1ccc(O)c(O)c1.Cl", "values": [
      {"measurement": "Time", "setting": "Mus musculus [11]", "result": 4.2, "unit": "min"},
      {"measurement": "Time", "setting": "Mus musculus [12]", "result": 2.5, "unit": "min"},
      {"measurement": "Time", "setting": "Mus musculus [13]", "result": 19.4, "unit": "min"},
      {"measurement": "Time", "setting": "Mus musculus [14]", "result": 2.1, "unit": "min"},
      {"measurement": "Time", "setting": "Mus musculus [15]", "result": 2.3, "unit": "min"},
      {"measurement": "Time", "setting": "Mus musculus [16]", "result": 5, "unit": "min"},
      {"measurement": "ED50", "setting": "Mus musculus [6]", "result": 34, "unit": "mg/kg"}
    ]},
    {"smiles": "CCCN(CCc1ccccc1)CCc1ccc(O)c(O)c1.Cl", "values": [
      {"measurement": "Time", "setting": "Mus musculus [17]", "result": 4.4, "unit": "min"},
      {"measurement": "Time", "setting": "Mus musculus [18]", "result": 3.2, "unit": "min"},
      {"measurement": "Time", "setting": "Mus musculus [19]", "result": 19.8, "unit": "min"},
      {"measurement": "Time", "setting": "Mus musculus [20]", "result": 47.4, "unit": "min"},
      {"measurement": "ED50", "setting": "Mus musculus [6]", "result": 7.4, "unit": "mg/kg"}
    ]}
  ]
}
